Results taken from ChEMBL document CHEMBL1145833, “Studies on the synthesis and biological properties of non-carrier-added [(125)I and (131)I]-labeled arylalkylidenebisphosphonates: potent bone-seekers for diagnosis and therapy of malignant osseous lesions” (J Med Chem, 2003).
One block for each compound: values may come before it.

What was measured:
Details in all cases: in vivo
Mus musculus [1] = species: Mus musculus; experiment: Distribution of compound in lungs tissue of mice after 24 hr injection time was determined; assay type: ADME, organism-based, Lung
Outline: (§1)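 Healthy athymic nude mice (balb/c nu/nu, 20–25 g, both sexes) received 50–400 KBq radioiodinated bisphosphonate in 100 µL phosphate buffer pH 6–7 by tail-vein injection. Three animals were sacrificed per time point. Tissues were excised, weighed and gamma-counted. Values are % injected dose per gram tissue, mean ± 1 SD, n = 3.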

Mus musculus [2] = species: Mus musculus; experiment: Distribution of compound in skull tissue of mice after 24 hr injection time was determined; assay type: ADME, organism-based; outline: as §1
Mus musculus [3] = species: Mus musculus; experiment: Distribution of compound in kidneys tissue of mice after 24 hr injection time was determined; assay type: ADME, organism-based, Kidney; outline: as §1
Mus musculus [4] = species: Mus musculus; experiment: Distribution of compound in liver tissue of mice after 24 hr injection time was determined; assay type: ADME, organism-based; outline: as §1
Mus musculus [5] = species: Mus musculus; experiment: Distribution of compound in heart tissue of mice after 24 hr injection time was determined; assay type: ADME, organism-based; outline: as §1
Mus musculus [6] = species: Mus musculus; experiment: Distribution of compound in intestine tissue of mice after 24 hr injection time was determined; assay type: ADME, organism-based; outline: as §1
Mus musculus [7] = species: Mus musculus; experiment: Distribution of compound in spleen tissue of mice after 24 hr injection time was determined; assay type: ADME, organism-based; outline: as §1
Mus musculus [8] = species: Mus musculus; experiment: Distribution of compound in stomach tissue of mice after 24 hr injection time was determined; assay type: ADME, organism-based; outline: as §1
Mus musculus [9] = species: Mus musculus; experiment: Distribution of compound in thyroid tissue of mice after 24 h injection time was determined; assay type: ADME, organism-based, Thyroid gland
Outline: (§2)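 Healthy athymic nude balb/c nu/nu mice (20–25 g) received 50–400 KBq radioiodinated bisphosphonate in 100 μL phosphate buffer, pH 6–7, by tail-vein injection. Three animals were sacrificed per time point. Thyroid-containing tissue was excised, weighed and gamma-counted. Values are % of injected dose, mean ± 1 SD of three mice.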

Mus musculus [10] = species: Mus musculus; experiment: Distribution of compound in blood tissue of mice after 24 hr injection time was determined; assay type: ADME, organism-based; outline: as §1
Mus musculus [11] = species: Mus musculus; experiment: Distribution of compound in femur tissue of mice after 24 hr injection time was determined; assay type: ADME, organism-based; outline: as §1
Mus musculus [12] = species: Mus musculus; experiment: Distribution of compound in liver tissue of mice after 5 hr injection time was determined; assay type: ADME, organism-based; outline: as §1
Mus musculus [13] = species: Mus musculus; experiment: Distribution of compound in lungs tissue of mice after 0.5 h injection time was determined; assay type: ADME, organism-based, Lung; outline: as §1
Mus musculus [14] = species: Mus musculus; experiment: Distribution of compound in lungs tissue of mice after 2 hr injection time was determined; assay type: ADME, organism-based, Lung; outline: as §1
Mus musculus [15] = species: Mus musculus; experiment: Distribution of compound in lungs tissue of mice after 5 hr injection time was determined; assay type: ADME, organism-based, Lung; outline: as §1
Mus musculus [16] = species: Mus musculus; experiment: Distribution of compound in skull tissue of mice after 0.5 hr injection time was determined; assay type: ADME, organism-based; outline: as §1
Mus musculus [17] = species: Mus musculus; experiment: Distribution of compound in skull tissue of mice after 2 hr injection time was determined; assay type: ADME, organism-based; outline: as §1
Mus musculus [18] = species: Mus musculus; experiment: Distribution of compound in skull tissue of mice after 5 h injection time was determined; assay type: ADME, organism-based; outline: as §1
Mus musculus [19] = species: Mus musculus; experiment: Distribution of compound in spleen tissue of mice after 0.5 hr injection time was determined; assay type: ADME, organism-based; outline: as §1
Mus musculus [20] = species: Mus musculus; experiment: Distribution of compound in kidneys tissue of mice after 0.5 hr injection time was determined; assay type: ADME, organism-based, Kidney; outline: as §1
Mus musculus [21] = species: Mus musculus; experiment: Distribution of compound in kidneys tissue of mice after 2 hr injection time was determined; assay type: ADME, organism-based, Kidney; outline: as §1
Mus musculus [22] = species: Mus musculus; experiment: Distribution of compound in kidneys tissue of mice after 5 hr injection time was determined; assay type: ADME, organism-based, Kidney; outline: as §1
Mus musculus [23] = species: Mus musculus; experiment: Distribution of compound in liver tissue of mice after 0.5 hr injection time was determined; assay type: ADME, organism-based; outline: as §1
Mus musculus [24] = species: Mus musculus; experiment: Distribution of compound in heart tissue of mice after 2 hr injection time was determined; assay type: ADME, organism-based; outline: as §1
Mus musculus [25] = species: Mus musculus; experiment: Distribution of compound in heart tissue of mice after 5 hr injection time was determined; assay type: ADME, organism-based; outline: as §1
Mus musculus [26] = species: Mus musculus; experiment: Distribution of compound in intestine tissue of mice after 0.5 hr injection time was determined; assay type: ADME, organism-based; outline: as §1
Mus musculus [27] = species: Mus musculus; experiment: Distribution of compound in intestine tissue of mice after 2 hr injection time was determined; assay type: ADME, organism-based; outline: as §1
Mus musculus [28] = species: Mus musculus; experiment: Distribution of compound in intestine tissue of mice after 5 hr injection time was determined; assay type: ADME, organism-based; outline: as §1
Mus musculus [29] = species: Mus musculus; experiment: Distribution of compound in spleen tissue of mice after 2 hr injection time was determined; assay type: ADME, organism-based; outline: as §1
Mus musculus [30] = species: Mus musculus; experiment: Distribution of compound in spleen tissue of mice after 5 h injection time was determined; assay type: ADME, organism-based; outline: as §1
Mus musculus [31] = species: Mus musculus; experiment: Distribution of compound in stomach tissue of mice after 0.5 hr injection time was determined; assay type: ADME, organism-based; outline: as §1
Mus musculus [32] = species: Mus musculus; experiment: Distribution of compound in stomach tissue of mice after 2 hr injection time was determined; assay type: ADME, organism-based; outline: as §1
Mus musculus [33] = species: Mus musculus; experiment: Distribution of compound in stomach tissue of mice after 5 hr injection time was determined; assay type: ADME, organism-based; outline: as §1
Mus musculus [34] = species: Mus musculus; experiment: Distribution of compound in thyroid tissue of mice after 0.5 hr injection time was determined; assay type: ADME, organism-based, Thyroid gland; outline: as §2
Mus musculus [35] = species: Mus musculus; experiment: Distribution of compound in thyroid tissue of mice after 2 hr injection time was determined; assay type: ADME, organism-based, Thyroid gland; outline: as §2
Mus musculus [36] = species: Mus musculus; experiment: Distribution of compound in thyroid tissue of mice after 5 h injection time was determined; assay type: ADME, organism-based, Thyroid gland; outline: as §2
Mus musculus [37] = species: Mus musculus; experiment: Distribution of compound in blood tissue of mice after 0.5 hr injection time was determined; assay type: ADME, organism-based; outline: as §1
Mus musculus [38] = species: Mus musculus; experiment: Distribution of compound in blood tissue of mice after 2 hr injection time was determined; assay type: ADME, organism-based; outline: as §1
Mus musculus [39] = species: Mus musculus; experiment: Distribution of compound in blood tissue of mice after 5 h injection time was determined; assay type: ADME, organism-based; outline: as §1
Mus musculus [40] = species: Mus musculus; experiment: Distribution of compound in femur tissue of mice after 0.5 hr injection time was determined; assay type: ADME, organism-based; outline: as §1
Mus musculus [41] = species: Mus musculus; experiment: Distribution of compound in femur tissue of mice after 2 hr injection time was determined; assay type: ADME, organism-based; outline: as §1
Mus musculus [42] = species: Mus musculus; experiment: Distribution of compound in femur tissue of mice after 5 hr injection time was determined; assay type: ADME, organism-based; outline: as §1
Mus musculus [43] = species: Mus musculus; experiment: Distribution of compound in heart tissue of mice after 0.5 hr injection time was determined; assay type: ADME, organism-based; outline: as §1
Mus musculus [44] = species: Mus musculus; experiment: Distribution of compound in liver tissue of mice after 2 h injection time was determined; assay type: ADME, organism-based; outline: as §1

Injected (Mus musculus [1]): 0.67% | Injected (Mus musculus [2]): 0.91% | Injected (Mus musculus [3]): 0.4% | Injected (Mus musculus [4]): 5.57% | Injected (Mus musculus [5]): 0.19% | Injected (Mus musculus [6]): 0.1% | Injected (Mus musculus [7]): 2.49% | Injected (Mus musculus [8]): 0.07% | Injected (Mus musculus [9]): 0.02% | Injected (Mus musculus [10]): 0.18% | Injected (Mus musculus [11]): 1.39%
Compound: O=P(O)(O)C(NCCc1cccc(I)c1)P(=O)(O)O

Injected (Mus musculus [12]): 0.94% | Injected (Mus musculus [13]): 1% | Injected (Mus musculus [14]): 0.35% | Injected (Mus musculus [1]): 0.06% | Injected (Mus musculus [15]): 0.1% | Injected (Mus musculus [16]): 10.28% | Injected (Mus musculus [17]): 7.64% | Injected (Mus musculus [2]): 7.13% | Injected (Mus musculus [18]): 6.16% | Injected (Mus musculus [19]): 0.35% | Injected (Mus musculus [20]): 8.23% | Injected (Mus musculus [21]): 3.68% | Injected (Mus musculus [3]): 1.06% | Injected (Mus musculus [22]): 2.26% | Injected (Mus musculus [23]): 2.98% | Injected (Mus musculus [4]): 0.23% | Injected (Mus musculus [24]): 0.26% | Injected (Mus musculus [5]): 0.04% | Injected (Mus musculus [25]): 0.07% | Injected (Mus musculus [26]): 0.37% | Injected (Mus musculus [27]): 0.28% | Injected (Mus musculus [6]): 0.28% | Injected (Mus musculus [28]): 0.24% | Injected (Mus musculus [29]): 0.26% | Injected (Mus musculus [7]): 0.1% | Injected (Mus musculus [30]): 0.12% | Injected (Mus musculus [31]): 1.14% | Injected (Mus musculus [32]): 1.12% | Injected (Mus musculus [8]): 0.05% | Injected (Mus musculus [33]): 0.23% | Injected (Mus musculus [34]): 0.21% | Injected (Mus musculus [35]): 0.14% | Injected (Mus musculus [9]): 0.02% | Injected (Mus musculus [36]): 0.06% | Injected (Mus musculus [37]): 2.22% | Injected (Mus musculus [38]): 0.31% | Injected (Mus musculus [10]): 0.03% | Injected (Mus musculus [39]): 0.11% | Injected (Mus musculus [40]): 18.8% | Injected (Mus musculus [41]): 21.16% | Injected (Mus musculus [11]): 15.25% | Injected (Mus musculus [42]): 10% | Injected (Mus musculus [43]): 0.9% | Injected (Mus musculus [44]): 2.14%
Compound: O=P(O)(O)C(Cc1cccc(I)c1)P(=O)(O)O
